Here are results for nine substances from PMC2756285 (Biochemistry, 2009).

The target of assay [1] is T1, rec-α5LG45 protein—heparin binding (Mus musculus, UniProt Q61001).
T1 sequence (Q61001 3318-3718): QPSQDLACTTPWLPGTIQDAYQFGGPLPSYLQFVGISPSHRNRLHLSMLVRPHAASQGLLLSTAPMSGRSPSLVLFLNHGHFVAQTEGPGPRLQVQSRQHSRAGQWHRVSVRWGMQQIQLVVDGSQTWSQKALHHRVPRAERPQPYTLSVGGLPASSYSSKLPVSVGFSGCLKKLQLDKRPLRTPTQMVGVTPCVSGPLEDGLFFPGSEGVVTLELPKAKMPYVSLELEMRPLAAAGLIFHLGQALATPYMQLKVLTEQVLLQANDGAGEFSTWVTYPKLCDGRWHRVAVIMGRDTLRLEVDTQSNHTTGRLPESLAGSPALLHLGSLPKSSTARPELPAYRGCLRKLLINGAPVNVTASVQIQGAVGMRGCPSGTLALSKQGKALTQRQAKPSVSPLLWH
The assay can be described thus: Peptide inhibition of heparin-binding to rec-α5LG45. In outline: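 Mouse laminin α5 LG45 fused to human IgG Fc, expressed in transfected 293T cells, purified on Protein A then heparin-Sepharose. The protein (3 µg), heparin-Sepharose beads (1 mg) and varying peptide amounts were incubated for 1 h at 4 °C in 70 µL of 10 mM Tris-HCl pH 7.4 with 100 mM NaCl. Beads were washed twice. Bound protein was detected by reducing 8% SDS-PAGE and anti-human Fc Western blot with ECL. Run in triplicate.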

In a further assay the test system is cell attachment. The conditions noted are these: cited from earlier work; for cell adhesion (AG73 and EF-1 together): synergetic interaction of syndecan and integrin α2β1.
For assay [2] the following is noted: cited from earlier work.
The next assay concerns syndecans. The following applies: membrane-associated proteoglycans; cited from earlier work.
In another assay the test system is syndecan-1. The following applies: membrane-associated proteoglycan; cited from earlier work.
The next assay has as its system syndecan-4. The following applies: cited from earlier work.

No end group written: not given here.

In assay [1], AGQWHRVSVRWG-NH2 [A5G81, AGQWHRVSVRWG] came in with an IC50 of 5.9 µM.

In the case of DYATLQLQEGRLHFMFDLG [EF-1], the “cell adhesion (AG73 and EF-1 together)” value in the assay on cell attachment is “cooperate and induce cell adhesion”.

GLIYYVAHQNQM [AG75]: the heparin-binding result in assay [2] is listed as “heparin-binding”.

In the case of GPLPSYLQFVGI-NH2 [A5G71, GPLPSYLQFVGI], in assay [1], the IC50 came out at 91.8 µM.

The substance KMPYVSLELEMR-NH2 [A5G94, KMPYVSLELEMR] yielded an IC50 in assay [1] of 0.84 µM.

For the substance KNSFMALYLSKG [A3G75], the heparin-binding entry in assay [2] is “heparin-binding sequence”. In the assay with syndecans, the interaction with syndecans entry was “interact with syndecans”.

The substance LVLFLNHGHFVA-NH2 [A5G77, LVLFLNHGHFVA] yielded an IC50 in assay [1] of 7 µM.

With RKRLQVQLSIRT [AG73], in assay [2], the heparin-binding entry is “the strongest heparin-binding peptide” and the heparin/heparan sulfate binding entry is reported as “heparin/heparan sulfate binding”. In addition, the interaction with syndecans result in the assay with syndecans is listed as “interact with syndecans”. Moreover, the “cell adhesion (AG73 and EF-1 together)” value in the assay with cell attachment was “cooperate and induce cell adhesion”. Besides, the syndecan-1 binding entry with syndecan-1 is recorded as “binds syndecan-1”.

Take TLFLAHGRLVFM [A4G82]: the heparin-binding entry in assay [2] is “exhibited heparin- and syndecan-4-binding”. For the same substance, the interaction with syndecans result with syndecans is “interact with syndecans”. Also, the cell attachment activity result in the assay on cell attachment is on record as “cell attachment activity”. Further, in the assay with syndecan-4, the syndecan-4-binding result is “exhibited heparin- and syndecan-4-binding”.
